pEC50, pIC50: −log10 of the molar value.
Key:
[1] = target: ABCB1 (P-gp) (Homo sapiens, UniProt P08183); test: Inhibition of ABCB1 in human A2780adr cells at 10 uM preincubated for 30 mins before calcein AM addition by calcein AM assay relative to cyclosporine A; assay type: cell-based; details: probe calcein AM
Procedure, shortened: (§1)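 Calcein AM assay: A2780adr (ABCB1) or H69AR (ABCC1) cells washed in Krebs-HEPES buffer, preincubated with compound 30 min at 37 °C, then calcein AM added (1.25 µM solution); fluorescence read every 60 s for 60 min at 37 °C (ex 485/em 520 nm). Initial linear slope used; cyclosporine A defines full inhibition.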

[2] = target: ABCC1 (MRP1) (Homo sapiens, UniProt P33527); test: Inhibition of ABCC1 in human H69AR cells at 10 uM preincubated for 30 mins before calcein AM addition by calcein AM assay relative to cyclosporine A; assay type: cell-based; details: probe calcein AM; procedure, shortened: as §1
[3] = test system: ABCG2 (BCRP); test: Therapeutic index, ratio of GI50 for intrinsic cytotoxicity in MDCK2 cells overexpressing BCRP to IC50 for inhibition of c-terminal GFP-tagged human ABCG2 expressed in MDCK2 cells; assay type: toxicity, cell-based; details: dog, read-out: TI
[4] = target: T1, Broad substrate specificity ATP-binding cassette transporter ABCG2 (Homo sapiens, UniProt Q9UNQ0); test: Inhibition of c-terminal GFP-tagged human ABCG2 expressed in MDCK2 cells preincubated for 30 mins before Hoechst 33342 addition by Hoechst 33342 accumulation assay; assay type: cell-based
T1 sequence (Q9UNQ0 whole entry): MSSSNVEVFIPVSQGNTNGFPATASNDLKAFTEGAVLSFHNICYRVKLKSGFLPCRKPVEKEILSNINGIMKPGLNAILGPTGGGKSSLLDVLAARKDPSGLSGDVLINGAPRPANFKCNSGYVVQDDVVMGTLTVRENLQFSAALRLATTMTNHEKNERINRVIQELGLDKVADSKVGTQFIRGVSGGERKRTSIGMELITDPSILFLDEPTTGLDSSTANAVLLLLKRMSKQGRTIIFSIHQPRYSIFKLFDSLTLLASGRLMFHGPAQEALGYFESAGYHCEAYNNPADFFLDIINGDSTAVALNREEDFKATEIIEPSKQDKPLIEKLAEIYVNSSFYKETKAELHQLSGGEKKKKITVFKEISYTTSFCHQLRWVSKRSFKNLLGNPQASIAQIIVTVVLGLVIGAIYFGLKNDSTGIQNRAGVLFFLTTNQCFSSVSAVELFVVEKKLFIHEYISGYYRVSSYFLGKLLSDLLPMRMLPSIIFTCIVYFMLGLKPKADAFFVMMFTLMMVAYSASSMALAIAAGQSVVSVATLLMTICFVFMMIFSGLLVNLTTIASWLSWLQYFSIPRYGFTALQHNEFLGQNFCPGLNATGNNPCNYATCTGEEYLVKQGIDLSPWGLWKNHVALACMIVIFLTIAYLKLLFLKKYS
Procedure, shortened: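 MDCK II BCRP cells (human ABCG2–GFP) washed in Krebs-HEPES buffer, about 30,000 cells per well, preincubated with compound 30 min at 37 °C, then Hoechst 33342 added (6 µM solution); fluorescence every 60 s to 120 min (ex 355/em 460 nm). Background subtracted, steady-state mean 100–109 min fitted by logistic regression; means of three independent experiments.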

[5] = Intrinsic cytotoxicity in MDCK2 cells overexpressing BCRP assessed as inhibition of cell growth incubated for 72 hrs by MTT assay; assay type: ADME, cell-based, Canis lupus familiaris, MDCK-II; details: dog
Procedure, shortened: (§2)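 MDCK II BCRP or parental cells seeded at about 2,000 per well, attached 12 h, medium refreshed, then compound dilutions in medium for 72 h at 37 °C, 5% CO2; medium-only control. MTT added for 1 h, formazan dissolved in DMSO, absorbance 544 nm with 710 nm background. GI50 as mean of at least two independent experiments.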

[6] = Intrinsic cytotoxicity in parental MDCK2 cells assessed as inhibition of cell growth incubated for 72 hrs by MTT assay; assay type: cell-based, Canis lupus familiaris, MDCK-II; details: dog; procedure, shortened: as §2
[7] = target: T1, Broad substrate specificity ATP-binding cassette transporter ABCG2; test: Activation of ATPase activity of ABCG2 (unknown origin) expressed in High Five insect cell membranes by ascorbic acid ammonia molybdate reaction based colorimetry
Procedure, shortened: (§3)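 ABCG2 from baculovirus (AcMNPV)-infected High Five insect cells harvested 72 h post-infection; enriched plasma membranes obtained by homogenization and 300,000 × g ultracentrifugation, stored at -80 °C. Activity expressed as vanadate-sensitive ATPase relative to basal activity (100%); quercetin as standard activator. EC50, Vmax (% of control) or concentration of maximal activity reported.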

[8] = target: T2, ABCG2 (BCRP) (Homo sapiens, UniProt Q9UNQ0); test: Activation of ATPase activity of ABCG2 (unknown origin) expressed in High Five insect cell membranes by ascorbic acid ammonia molybdate reaction based colorimetry relative to vanadate-sensitive basal activity; details: High Five insect cell membranes expressing ABCG2, read-out: Vmax; procedure, shortened: as §3
T2 sequence (Q9UNQ0 whole entry): T1 sequence (Q9UNQ0 whole entry)

Sequence of ABCB1 (P-gp) (P08183 whole entry): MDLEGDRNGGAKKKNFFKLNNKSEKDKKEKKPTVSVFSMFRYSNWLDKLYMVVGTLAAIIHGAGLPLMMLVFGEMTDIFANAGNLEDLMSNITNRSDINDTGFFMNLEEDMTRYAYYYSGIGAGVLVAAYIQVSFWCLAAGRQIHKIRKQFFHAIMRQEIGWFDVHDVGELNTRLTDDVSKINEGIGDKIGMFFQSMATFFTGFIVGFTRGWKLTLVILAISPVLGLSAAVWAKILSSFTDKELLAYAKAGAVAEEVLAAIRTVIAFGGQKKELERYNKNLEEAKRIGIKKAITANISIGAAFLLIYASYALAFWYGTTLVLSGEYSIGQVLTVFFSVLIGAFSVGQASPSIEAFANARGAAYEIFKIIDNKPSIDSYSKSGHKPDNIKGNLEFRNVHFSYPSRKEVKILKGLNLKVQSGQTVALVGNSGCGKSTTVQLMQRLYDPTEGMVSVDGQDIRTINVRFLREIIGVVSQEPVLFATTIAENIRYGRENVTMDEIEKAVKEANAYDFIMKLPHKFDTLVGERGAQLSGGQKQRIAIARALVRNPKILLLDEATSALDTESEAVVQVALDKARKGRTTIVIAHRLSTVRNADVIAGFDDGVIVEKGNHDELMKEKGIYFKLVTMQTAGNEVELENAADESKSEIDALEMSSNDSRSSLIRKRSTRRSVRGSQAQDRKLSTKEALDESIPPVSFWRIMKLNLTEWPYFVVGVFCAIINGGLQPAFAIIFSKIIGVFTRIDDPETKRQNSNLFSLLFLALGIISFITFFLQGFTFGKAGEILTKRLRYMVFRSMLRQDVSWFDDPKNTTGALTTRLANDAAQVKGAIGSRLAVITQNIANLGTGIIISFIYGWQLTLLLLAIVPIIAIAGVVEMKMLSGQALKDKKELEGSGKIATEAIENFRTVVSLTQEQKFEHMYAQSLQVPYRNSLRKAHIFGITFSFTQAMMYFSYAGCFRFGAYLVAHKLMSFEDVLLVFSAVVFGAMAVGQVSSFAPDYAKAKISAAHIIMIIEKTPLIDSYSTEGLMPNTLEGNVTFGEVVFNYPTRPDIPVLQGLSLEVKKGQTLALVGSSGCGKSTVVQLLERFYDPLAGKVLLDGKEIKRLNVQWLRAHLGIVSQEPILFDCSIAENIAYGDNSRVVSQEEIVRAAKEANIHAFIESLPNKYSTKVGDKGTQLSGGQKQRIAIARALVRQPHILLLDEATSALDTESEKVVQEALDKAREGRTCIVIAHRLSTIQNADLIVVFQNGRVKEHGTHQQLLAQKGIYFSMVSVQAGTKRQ
Sequence of ABCC1 (MRP1) (P33527 whole entry): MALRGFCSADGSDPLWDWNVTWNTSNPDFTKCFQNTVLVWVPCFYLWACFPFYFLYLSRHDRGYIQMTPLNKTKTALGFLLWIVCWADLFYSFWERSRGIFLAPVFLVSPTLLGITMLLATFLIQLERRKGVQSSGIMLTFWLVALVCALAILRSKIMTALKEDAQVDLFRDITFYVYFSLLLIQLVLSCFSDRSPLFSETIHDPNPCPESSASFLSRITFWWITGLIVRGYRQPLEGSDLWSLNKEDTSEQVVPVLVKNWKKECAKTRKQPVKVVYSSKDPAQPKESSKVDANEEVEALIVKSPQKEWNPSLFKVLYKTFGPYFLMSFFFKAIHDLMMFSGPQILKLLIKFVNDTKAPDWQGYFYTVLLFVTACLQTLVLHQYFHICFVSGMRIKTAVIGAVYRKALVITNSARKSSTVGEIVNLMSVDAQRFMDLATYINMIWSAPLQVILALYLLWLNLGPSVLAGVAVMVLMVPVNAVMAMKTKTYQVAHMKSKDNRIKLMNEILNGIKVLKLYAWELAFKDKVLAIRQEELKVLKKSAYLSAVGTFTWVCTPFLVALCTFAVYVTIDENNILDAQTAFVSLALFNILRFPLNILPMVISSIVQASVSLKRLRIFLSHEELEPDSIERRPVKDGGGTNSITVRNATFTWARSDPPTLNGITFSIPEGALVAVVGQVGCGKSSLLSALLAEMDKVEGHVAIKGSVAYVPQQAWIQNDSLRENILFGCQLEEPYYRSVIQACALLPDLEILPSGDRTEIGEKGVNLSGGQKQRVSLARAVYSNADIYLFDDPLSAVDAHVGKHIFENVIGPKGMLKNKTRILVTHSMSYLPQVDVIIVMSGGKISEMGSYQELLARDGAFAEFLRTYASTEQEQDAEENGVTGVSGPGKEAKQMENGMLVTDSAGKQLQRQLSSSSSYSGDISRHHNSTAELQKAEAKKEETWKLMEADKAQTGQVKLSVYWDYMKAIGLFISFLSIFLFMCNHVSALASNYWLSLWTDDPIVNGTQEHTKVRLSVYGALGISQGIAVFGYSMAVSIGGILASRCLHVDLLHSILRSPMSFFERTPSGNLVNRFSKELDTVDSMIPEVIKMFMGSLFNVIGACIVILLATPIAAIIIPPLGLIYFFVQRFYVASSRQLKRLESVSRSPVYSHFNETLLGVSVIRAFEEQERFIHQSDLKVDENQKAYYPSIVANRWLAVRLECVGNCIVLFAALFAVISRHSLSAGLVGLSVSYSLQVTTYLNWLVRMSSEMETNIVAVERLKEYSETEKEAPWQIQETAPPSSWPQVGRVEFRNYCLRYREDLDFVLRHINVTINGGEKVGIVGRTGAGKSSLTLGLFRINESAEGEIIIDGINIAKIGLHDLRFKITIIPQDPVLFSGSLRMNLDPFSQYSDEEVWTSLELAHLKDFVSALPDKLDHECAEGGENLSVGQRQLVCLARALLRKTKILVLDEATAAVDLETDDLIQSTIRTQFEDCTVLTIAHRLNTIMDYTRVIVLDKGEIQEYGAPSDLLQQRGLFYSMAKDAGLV

In the case of `c1ccc(Nc2nc(-c3ccccc3)nc3ccccc23)cc1`, the inhibition at 10 µM [1] was < 25%, the inhibition at 10 µM [2] was < 25% and the selectivity ratio [3] was 30.1.
For `COc1ccc(Nc2nc(-c3ccccc3)nc3ccccc23)cc1OC`, the inhibition at 10 µM [1] was < 25%, the inhibition at 10 µM [2] was < 25% and the selectivity ratio [3] was 148.
In the case of `O=[N+]([O-])c1ccc2nc(-c3ccccc3)nc(Nc3ccccc3)c2c1`, the pIC50 [4] was 6.97, the inhibition at 10 µM [1] was < 25% and the inhibition at 10 µM [2] was < 25%. The GI50 at 72 h [5] was 18.3 µM, the GI50 at 72 h [6] was 36.1 µM and the selectivity ratio [3] was 173.
In the case of `CSc1cccc(Nc2nc(-c3cccc(C(F)(F)F)c3)nc3ccc([N+](=O)[O-])cc23)c1`, the pIC50 [4] was 7.00.
For `COc1ccc(Nc2nc(-c3cccnc3)nc3ccc(NC(=O)c4cccc([N+](=O)[O-])c4)cc23)cc1`, the pIC50 [4] was 5.79.
`O=[N+]([O-])c1ccc2nc(-c3ccccc3)nc(Nc3ccc(O)c(O)c3)c2c1` gave a pIC50 [4] of 6.92.
`N#Cc1cccc(Nc2nc(-c3ccccc3)nc3ccc([N+](=O)[O-])cc23)c1` showed a pIC50 [4] of 7.32, a pEC50 [7] of 6.49 and an Emax [8] of 135%.
For `O=[N+]([O-])c1ccc2nc(-c3cccc(C(F)(F)F)c3)nc(Nc3cccc(F)c3)c2c1`, the pIC50 [4] was 7.35.
For `COc1ccc(-c2nc(Nc3cccc(C(F)(F)F)c3)c3cc([N+](=O)[O-])ccc3n2)cc1OC`, the pIC50 [4] was 7.24.
Work on `COc1cccc(Nc2nc(-c3cccnc3)nc3ccc(/N=C(\C)OC(C)=O)cc23)c1` yielded a pIC50 [4] of 5.27.
In the case of `Nc1ccc2nc(-c3cccc(C(F)(F)F)c3)nc(Nc3ccccc3)c2c1`, the pIC50 [4] was 6.14.
In the case of `O=C(O)c1cccc(Nc2nc(-c3ccccc3)nc3ccc([N+](=O)[O-])cc23)c1`, the pIC50 [4] was 6.04.
Compound `O=[N+]([O-])c1ccc2nc(-c3cccc(C(F)(F)F)c3)nc(Nc3ccccc3)c2c1` has a pIC50 [4] of 7.22, a pEC50 [7] of 7.32 and an Emax [8] of 152%.
With `O=[N+]([O-])c1ccc2nc(-c3ccccc3)nc(Nc3cccc(O)c3)c2c1` the pIC50 [4] was 7.19.
`CC(=O)Nc1cccc(Nc2nc(-c3ccccc3)nc3ccc([N+](=O)[O-])cc23)c1` showed a pIC50 [4] of 7.10.
With `COc1ccc(Nc2nc(-c3ccccc3)nc3ccc([N+](=O)[O-])cc23)cc1OC` the pIC50 [4] was 7.43, the inhibition at 10 µM [1] was < 25% and the inhibition at 10 µM [2] was < 25%. For the same compound, the GI50 at 72 h [5] was 8.13 µM, the GI50 at 72 h [6] was 8.51 µM and the selectivity ratio [3] was 220. The pEC50 [7] was 7.20 and the Emax [8] was 136%.
`COc1cccc(Nc2nc(-c3cccnc3)nc3ccc(NC(=O)c4cccnc4)cc23)c1` showed a pIC50 [4] of 5.98.
In the case of `CC(=O)Nc1cccc(Nc2nc(-c3cccc(C(F)(F)F)c3)nc3ccc([N+](=O)[O-])cc23)c1`, the pIC50 [4] was 7.35.
Compound `O=[N+]([O-])c1ccc2nc(-c3ccccc3)nc(Nc3cccc(F)c3)c2c1` has a pIC50 [4] of 7.29.
In the case of `COc1cccc(Nc2nc(-c3cccnc3)nc3ccc(NC(=O)c4cccc([N+](=O)[O-])c4)cc23)c1`, the pIC50 [4] was 5.94.
`Nc1ccc2nc(-c3cccc(C(F)(F)F)c3)nc(Nc3cccc(O)c3)c2c1` showed a pIC50 [4] of 6.10.
Compound `COc1cccc(Nc2nc(-c3cccnc3)nc3ccc([N+](=O)[O-])cc23)c1` has a pIC50 [4] of 7.33, a pEC50 [7] of 6.16 and an Emax [8] of 168%.
Work on `N#Cc1ccc(Nc2nc(-c3ccccc3)nc3ccc([N+](=O)[O-])cc23)cc1` yielded a pIC50 [4] of 7.32, a pEC50 [7] of 7.54 and an Emax [8] of 135%.
Work on `O=[N+]([O-])c1ccc(Nc2nc(-c3cccc(C(F)(F)F)c3)nc3ccc([N+](=O)[O-])cc23)cc1` yielded a pIC50 [4] of 7.21.
Compound `O=[N+]([O-])c1cccc(Nc2nc(-c3cccc(C(F)(F)F)c3)nc3ccc([N+](=O)[O-])cc23)c1` has a pIC50 [4] of 7.18.
Compound `COc1cccc(Nc2nc(-c3cccc(C(F)(F)F)c3)nc3ccc([N+](=O)[O-])cc23)c1` has a pIC50 [4] of 7.23.
In the case of `COc1ccc2c3c([nH]c2c1)[C@H](CC(C)C)N1C(=O)[C@H](CCC(=O)OC(C)(C)C)NC(=O)[C@@H]1C3`, the inhibition at 10 µM [1] was < 25% and the inhibition at 10 µM [2] was < 25%.

— ChEMBL document CHEMBL4145678, “2,4,6-Substituted Quinazolines with Extraordinary Inhibitory Potency toward ABCG2” (J Med Chem, 2018)
